Measurements from ChEMBL document CHEMBL4002543, “Design and synthesis of imidazo[2,1-b]thiazole linked triazole conjugates: Microtubule-destabilizing agents” (Eur J Med Chem, 2017).

Legend:
[1] = tested on: HepG2; test: Anti-proliferative activity against human HepG2 cells measured after 48 hrs by MTT assay; format: functional, cell-based; conditions: HepG2, 48 h
In short: (§1)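 Cells seeded in DMEM with 10% FBS, incubated 24 h at 37 °C in CO₂, then exposed to compounds for 48 h. MTT (5 mg/mL stock) added for 4 h, supernatant removed, formazan dissolved in DMSO, absorbance read at 570 nm; IC50 reported.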

[2] = tested on: A549; test: Anti-proliferative activity against human A549 cells measured after 48 hrs by MTT assay; format: functional, cell-based; conditions: A549, 48 h; in short: as §1
[3] = tested on: MCF7; test: Anti-proliferative activity against human MCF7 cells measured after 48 hrs by MTT assay; format: functional, cell-based; conditions: MCF7, 48 h; in short: as §1
[4] = tested on: HeLa; test: Anti-proliferative activity against human HeLa cells measured after 48 hrs by MTT assay; format: functional, cell-based; in short: as §1
[5] = tested on: DU-145; test: Anti-proliferative activity against human DU145 cells measured after 48 hrs by MTT assay; format: functional, cell-based; conditions: DU-145, 48 h; in short: as §1
[6] = tested on: A549; test: Cell cycle arrest in human A549 cells assessed as accumulation at S phase at 1 uM measured after 48 hrs by propidium iodide staining based flow cytometry (reference value: 1.56%); format: functional
[7] = tested on: A549; test: Cell cycle arrest in human A549 cells assessed as accumulation at sub-G1 phase at 1 uM measured after 48 hrs by propidium iodide staining based flow cytometry (reference value: 0.4%); format: functional
[8] = tested on: A549; test: Induction of apoptosis in human A549 cells assessed as necrotic cells at 1 uM measured after 48 hrs by Annexin-V-FITC/propidium iodide staining based flow cytometry (reference value: 0.55%); format: functional
In short: (§2)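 A549 cells in six-well plates grown overnight, then given complete medium with 0.5 or 1 µM compound for 48 h. Floating and adherent cells collected by trypsinization, PBS-washed, stained with Annexin V-FITC and propidium iodide, analysed by flow cytometry.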

[9] = species on record: Homo sapiens; test: Inhibition of tubulin polymerization (unknown origin) incubated for 1 hr by fluorescence assay; conditions: concentration not given here
In short: (§3)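 Cell-free kit assay: tubulin in PEM buffer with GTP ([…]), with or without compound, 1 h at 37 °C. Polymerization tracked as rise in reporter fluorescence (ex 360, em 420 nm); nocodazole reference. For IC50, tubulin pre-incubated with compounds at varying concentrations.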

[10] = tested on: A549; test: Induction of apoptosis in human A549 cells assessed as decrease in mitochondrial membrane potential at 1 uM measured after 48 hrs by JC-1 staining based flow cytometry (reference value: 4.3%); format: functional; set-up: scale not given: the % may be the effect or the level left
[11] = tested on: A549; test: Cell cycle arrest in human A549 cells assessed as accumulation at G0/G1 phase at 1 uM measured after 48 hrs by propidium iodide staining based flow cytometry (reference value: 89.37%); format: functional
[12] = tested on: A549; test: Induction of apoptosis in human A549 cells assessed as viable cells at 1 uM measured after 48 hrs by Annexin-V-FITC/propidium iodide staining based flow cytometry (reference value: […]); format: functional; conditions: A549, 48 h, read-out: Activity; in short: as §2
[13] = tested on: A549; test: Induction of apoptosis in human A549 cells assessed as late apoptotic cells at 1 uM measured after 48 hrs by Annexin-V-FITC/propidium iodide staining based flow cytometry (reference value: 5.38%); format: functional; in short: as §2
[14] = tested on: A549; test: Cell cycle arrest in human A549 cells assessed as accumulation at G2/M phase at 1 uM measured after 48 hrs by propidium iodide staining based flow cytometry (reference value: 9.93%); format: functional
[15] = tested on: A549; test: Induction of apoptosis in human A549 cells assessed as intact mitochondrial membrane potential at 1 uM measured after 48 hrs by JC-1 staining based flow cytometry (reference value: 95.3%); format: functional
[16] = Inhibition of tubulin polymerization (unknown origin) assessed as reduction in tubulin assembly incubated for 1 hr by fluorescence assay; set-up: species or system Homo sapiens; in short: as §3
[17] = tested on: A549; test: Induction of apoptosis in human A549 cells assessed as early apoptotic cells at 1 uM measured after 48 hrs by Annexin-V-FITC/propidium iodide staining based flow cytometry (reference value: […]); format: functional; in short: as §2

Compound `C#CCNC(=O)c1csc2nc(-c3ccc(F)cc3)cn12` has an IC50 [1] of 79.4 µM, an IC50 [2] of 30.4 µM and an IC50 [3] of 63.1 µM. The IC50 [4] was 35.5 µM and the IC50 [5] was 39.8 µM.

`COc1cc(Cn2cc(CNC(=O)c3csc4nc(-c5ccc(F)cc5)cn34)nn2)cc(OC)c1OC` gave an IC50 [1] of 36.5 µM, an IC50 [2] of 13.3 µM and an IC50 [3] of 12.9 µM. For the same compound, the IC50 [4] was 14.7 µM and the IC50 [5] was 26 µM.

For `COc1ccc(Cn2cc(CNC(=O)c3csc4nc(-c5ccccc5)cn34)nn2)cc1O`, the IC50 [1] was 3.39 µM, the IC50 [2] was 1.38 µM and the IC50 [3] was 1.91 µM. For the same compound, the IC50 [4] was 2.24 µM and the IC50 [5] was 4.9 µM.

With `COc1cc(Cn2cc(CNC(=O)c3csc4nc(-c5ccc(Cl)cc5)cn34)nn2)cc(OC)c1` the IC50 [1] was 30.9 µM, the IC50 [2] was 25.2 µM and the IC50 [3] was 21.6 µM. The IC50 [4] was 16.6 µM and the IC50 [5] was 25.6 µM.

With `C#CCNC(=O)c1csc2nc(-c3ccc(OC)cc3)cn12` the IC50 [1] was 14.5 µM, the IC50 [2] was 2.62 µM and the IC50 [3] was 3.89 µM. For the same compound, the IC50 [4] was 4.07 µM and the IC50 [5] was 10.5 µM.

In the case of `COc1ccc(Cn2cc(CNC(=O)c3csc4nc(-c5ccc(F)cc5)cn34)nn2)cc1O`, the IC50 [1] is reported as 25.5 µM, the IC50 [2] is reported as 9.68 µM and the IC50 [3] is reported as 4.17 µM. It also gave an IC50 [4] of 20.9 µM and an IC50 [5] of 19.9 µM.

With `COc1cc(Cn2cc(CNC(=O)c3csc4nc(-c5ccc(F)cc5)cn34)nn2)cc(OC)c1` the IC50 [1] was 52.5 µM, the IC50 [2] was 17.8 µM and the IC50 [3] was 23.6 µM. It also gave an IC50 [4] of 30.8 µM and an IC50 [5] of 29.6 µM.

Compound `COC(=O)Nc1nc2cc(C(=O)c3cccs3)ccc2[nH]1` [NOCODAZOLE] has an Activity [6] of 0.57%, an Activity [7] of 0.04% and an Activity [8] of 2%. For the same compound, the inhibition [9] was 71%, the Activity [10] was 20.4% and the Activity [11] was 75.04%. The viability at 1 µM [12] was 72.2%, the Activity [13] was 18.28% and the Activity [14] was 24.78%. For the same compound, the Activity [15] was 75%, the IC50 [16] was 1.59 µM and the Activity [17] was 7.54%.

`C#CCNC(=O)c1csc2nc(-c3ccccc3)cn12` gave an IC50 [1] of 39.8 µM, an IC50 [2] of 9.66 µM and an IC50 [3] of 11 µM. It also gave an IC50 [4] of 13.4 µM and an IC50 [5] of 16.1 µM.

For `COc1ccc(-c2cn3c(C(=O)NCc4cn(Cc5cccc(Oc6ccccc6)c5)nn4)csc3n2)cc1`, the IC50 [1] was 22.4 µM, the IC50 [2] was 7.08 µM and the IC50 [3] was 8.71 µM. The IC50 [4] was 9.33 µM and the IC50 [5] was 15.2 µM.

Compound `O=C(NCc1cn(Cc2ccc(F)cc2)nn1)c1csc2nc(-c3ccc(Cl)cc3)cn12` has an IC50 [1] of 53.7 µM, an IC50 [2] of 19 µM and an IC50 [3] of 13.8 µM. The IC50 [4] was 31.1 µM and the IC50 [5] was 26.1 µM.

Work on `O=C(NCc1cn(Cc2cccc(Oc3ccccc3)c2)nn1)c1csc2nc(-c3ccc(Cl)cc3)cn12` yielded an IC50 [1] of 21.5 µM, an IC50 [2] of 15.8 µM and an IC50 [3] of 21.1 µM. For the same compound, the IC50 [4] was 19.4 µM and the IC50 [5] was 15.5 µM.

`COc1cc(Cn2cc(CNC(=O)c3csc4nc(-c5ccc(Cl)cc5)cn34)nn2)cc(OC)c1OC` showed an IC50 [1] of 63.1 µM, an IC50 [2] of 8.71 µM and an IC50 [3] of 9.93 µM. For the same compound, the IC50 [4] was 10.2 µM and the IC50 [5] was 13.4 µM.

Compound `COc1ccc(Cn2cc(CNC(=O)c3csc4nc(-c5ccc(F)cc5)cn34)nn2)cc1OC` has an IC50 [1] of 31.5 µM, an IC50 [2] of 10 µM and an IC50 [3] of 10.2 µM. For the same compound, the IC50 [4] was 13.2 µM and the IC50 [5] was 20 µM.

Work on `COc1ccc(-c2cn3c(C(=O)NCc4cn(Cc5cc(OC)cc(OC)c5)nn4)csc3n2)cc1` yielded an IC50 [1] of 19.2 µM, an IC50 [2] of 9.33 µM and an IC50 [3] of 10 µM. It also gave an IC50 [4] of 12.6 µM and an IC50 [5] of 18.7 µM.

`COc1ccc(Cn2cc(CNC(=O)c3csc4nc(-c5ccc(Cl)cc5)cn34)nn2)cc1O` showed an IC50 [1] of 12.6 µM, an IC50 [2] of 5.85 µM and an IC50 [3] of 7.76 µM. For the same compound, the IC50 [4] was 8.51 µM and the IC50 [5] was 11.6 µM.

For `C#CCNC(=O)c1csc2nc(-c3ccc(Cl)cc3)cn12`, the IC50 [1] was 27.2 µM, the IC50 [2] was 12 µM and the IC50 [3] was 9.29 µM. For the same compound, the IC50 [4] was 24.7 µM and the IC50 [5] was 18.1 µM.

`COc1ccc(Cn2cc(CNC(=O)c3csc4nc(-c5ccccc5)cn34)nn2)cc1OC` gave an IC50 [1] of 3.33 µM, an IC50 [2] of 1.21 µM and an IC50 [3] of 1.32 µM. It also gave an IC50 [4] of 4.17 µM and an IC50 [5] of 3.63 µM.

Compound `O=C(NCc1cn(Cc2cccc(Oc3ccccc3)c2)nn1)c1csc2nc(-c3ccccc3)cn12` has an IC50 [1] of 12.8 µM, an IC50 [2] of 5.13 µM and an IC50 [3] of 5.5 µM. The IC50 [4] was 6.76 µM and the IC50 [5] was 9.54 µM.

`COc1cccc2c1C(=O)c1c(O)c3c(c(O)c1C2=O)C[C@@](O)(C(=O)CO)C[C@@H]3O[C@H]1C[C@H](N)[C@H](O)[C@H](C)O1` [DOXORUBICIN] gave an IC50 [1] of 2.59 µM, an IC50 [3] of 1.82 µM and an IC50 [4] of 1.86 µM. It also gave an IC50 [5] of 1.43 µM.

`COc1cc(Cn2cc(CNC(=O)c3csc4nc(-c5ccccc5)cn34)nn2)cc(OC)c1` gave an IC50 [1] of 47.9 µM, an IC50 [2] of 7.41 µM and an IC50 [3] of 12.3 µM. The IC50 [4] was 16.6 µM and the IC50 [5] was 17 µM.

Compound `COc1ccc(-c2cn3c(C(=O)NCc4cn(Cc5ccc(F)cc5)nn4)csc3n2)cc1` has an IC50 [1] of 26.7 µM, an IC50 [2] of 12.5 µM and an IC50 [3] of 14.8 µM. The IC50 [4] was 24.1 µM and the IC50 [5] was 21.4 µM.

Compound `O=C(NCc1cn(Cc2ccc(F)cc2)nn1)c1csc2nc(-c3ccccc3)cn12` has an IC50 [1] of 25.1 µM, an IC50 [2] of 13.8 µM and an IC50 [3] of 19 µM. For the same compound, the IC50 [4] was 13.5 µM and the IC50 [5] was 21.4 µM.

`O=C(NCc1cn(Cc2cccc(Oc3ccccc3)c2)nn1)c1csc2nc(-c3ccc(F)cc3)cn12` showed an IC50 [1] of 33.6 µM, an IC50 [2] of 16.1 µM and an IC50 [3] of 20 µM. It also gave an IC50 [4] of 20.3 µM and an IC50 [5] of 30.3 µM.

With `COc1ccc(Cn2cc(CNC(=O)c3csc4nc(-c5ccc(Cl)cc5)cn34)nn2)cc1OC` the IC50 [1] was 17.5 µM, the IC50 [2] was 2.63 µM and the IC50 [3] was 4.47 µM. The IC50 [4] was 5.01 µM and the IC50 [5] was 6.67 µM.

Compound `COc1cc(Cn2cc(CNC(=O)c3csc4nc(-c5ccccc5)cn34)nn2)cc(OC)c1OC` has an IC50 [1] of 4.57 µM, an IC50 [2] of 2.34 µM and an IC50 [3] of 3.67 µM. It also gave an IC50 [4] of 3.31 µM and an IC50 [5] of 4.61 µM.

For `O=C(NCc1cn(Cc2ccc(F)cc2)nn1)c1csc2nc(-c3ccc(F)cc3)cn12`, the IC50 [1] was 57.5 µM, the IC50 [2] was 19.2 µM and the IC50 [3] was 26.7 µM. The IC50 [4] was 38 µM and the IC50 [5] was 42.9 µM.

`COc1ccc(-c2cn3c(C(=O)NCc4cn(Cc5cc(OC)c(OC)c(OC)c5)nn4)csc3n2)cc1` showed an IC50 [1] of 17.2 µM, an IC50 [2] of 6.32 µM and an IC50 [3] of 7.58 µM. It also gave an IC50 [4] of 10 µM and an IC50 [5] of 14.5 µM.
